# Peptide text beside a SMILES is read from it.
# Legend:
# HepG2 cells [1] = test: Cell viability / cytotoxicity; assay type: cell-based
# How it was run: (§1)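 HeLa and HepG2 grown in MEM with 10% (vol/vol) FBS and 0.5% (vol/vol) each penicillin and streptomycin, at 37 °C under 5% CO2. IC50 taken on the 2nd day of exposure to the test compound. Means ± SD from n > 3 independent experiments; significance by t-test.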
# HS-5 cells [2] = test: Multidrug resistance; assay type: cell-based; settings: normal cell line, Figure S5
# HepG2 cells [3] = test: Mitochondrial membrane potential by Rhodamine 123; assay type: cell-based; settings: 50 μM, 48 h
# AML12 cells = test: Cell viability / cytotoxicity; assay type: cell-based
# HeLa cells [4] = test: Cell viability / cytotoxicity; assay type: cell-based; settings: Flag-(C16)2 alone, 48h
# How it was run: as §1
# [5] = Critical micelle concentration; assay type: physicochemical; settings: Figure S6
# HeLa cells [6] = test: Mitochondrial membrane potential by Rhodamine 123; assay type: cell-based; settings: 48h, Rhodamine 123, Figure S15
# HS-5 cells [7] = test: Cell viability / cytotoxicity; assay type: cell-based
# [8] = test system: cytochrome c in HeLa cells; test: Cytochrome c in cytosol, Western blot; assay type: cell-based; settings: different concentration, Figure S17
# How it was run: (§2)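 Cells were exposed to the test compound for 48 h (HepG2: 100, 50, 25 and 0 μM). The cytosol fraction was blotted for cytochrome c. Protein was quantified by Coomassie, and 20 μg per lane was run on SDS-PAGE and transferred to PVDF. Bands were quantified by densitometry. Data are means ± SD, n > 3, t-test.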
# Drug loading efficiency = assay type: physicochemical; settings: determined from the LE%
# enterokinase (ENTK) = enterokinase (ENTK) (Homo sapiens, UniProt P98073); test: Enzymatic cleavage by ENTK; assay type: biochemical; settings: Flag-(C16)2 at 200 μM (above CMC), Figure S7D
# enterokinase (ENTK), sequence (P98073 whole entry, species assumed): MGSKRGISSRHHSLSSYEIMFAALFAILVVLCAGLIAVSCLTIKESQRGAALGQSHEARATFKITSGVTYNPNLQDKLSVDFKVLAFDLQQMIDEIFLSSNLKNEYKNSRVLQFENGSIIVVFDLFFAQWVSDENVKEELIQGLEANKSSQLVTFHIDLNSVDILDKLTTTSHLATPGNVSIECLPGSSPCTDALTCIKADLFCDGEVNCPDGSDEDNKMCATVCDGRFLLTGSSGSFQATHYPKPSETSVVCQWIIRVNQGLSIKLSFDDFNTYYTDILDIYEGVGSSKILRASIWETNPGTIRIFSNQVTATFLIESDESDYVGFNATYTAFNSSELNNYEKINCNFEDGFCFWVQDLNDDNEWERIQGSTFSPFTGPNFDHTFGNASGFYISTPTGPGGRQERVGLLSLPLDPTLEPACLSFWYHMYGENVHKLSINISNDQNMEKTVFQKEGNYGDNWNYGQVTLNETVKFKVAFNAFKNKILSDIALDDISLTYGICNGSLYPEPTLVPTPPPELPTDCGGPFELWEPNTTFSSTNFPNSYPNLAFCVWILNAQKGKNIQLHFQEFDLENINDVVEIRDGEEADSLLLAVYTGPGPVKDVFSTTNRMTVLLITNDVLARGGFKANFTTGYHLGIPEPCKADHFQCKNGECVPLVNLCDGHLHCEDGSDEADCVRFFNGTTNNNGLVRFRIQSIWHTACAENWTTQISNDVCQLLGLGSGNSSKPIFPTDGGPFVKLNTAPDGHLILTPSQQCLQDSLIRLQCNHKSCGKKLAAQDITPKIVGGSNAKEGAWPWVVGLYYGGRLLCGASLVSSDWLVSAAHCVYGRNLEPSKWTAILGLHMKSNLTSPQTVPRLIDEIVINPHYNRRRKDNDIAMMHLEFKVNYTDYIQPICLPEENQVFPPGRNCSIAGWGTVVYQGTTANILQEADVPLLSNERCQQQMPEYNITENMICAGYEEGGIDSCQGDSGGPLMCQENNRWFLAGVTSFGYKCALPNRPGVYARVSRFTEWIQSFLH
# Self-assembly = assay type: physicochemical; settings: 50 μM
# [9] = test system: cytochrome c in HepG2 cells; test: Cytochrome c in cytosol, Western blot; assay type: cell-based; settings: 100, 50, 25 μM, 48 h
# How it was run: as §2
# HepG2 cells [10] = test: Mitochondrial accumulation, fluorescence imaging with MitoTracker; assay type: cell-based; settings: Flag-(C16)2, 48h
# [11] = Solubility of the enzymatic product; assay type: physicochemical; settings: direct suspension of the enzymatic product
compound,measurement,setting,value
"O=C(N[C@H](CO)[C@H](O)c1ccc([N+](=O)[O-])cc1)C(Cl)Cl [CLRP, chloramphenicol, reference compound]","cell viability, HepG2","HepG2 cells [1]; free CLRP alone, Figure 2A",hardly suppresses the viability
same,"change of MDR, HS-5",HS-5 cells [2],Neither CLRP nor CLRP mixed with Flag-(C16)2 significantly change the MDR
"CCCCCCCCCCCCCCCCNC(=O)CC[C@H](NC(=O)CNC(=O)[C@H](CCCCN)NC(=O)[C@H](CC(=O)O)NC(=O)[C@H](CC(=O)O)NC(=O)[C@H](CC(=O)O)NC(=O)[C@H](CC(=O)O)NC(=O)[C@H](CCCCN)NC(=O)[C@H](Cc1ccc(O)cc1)NC(=O)[C@@H](N)CC(=O)O)C(=O)NCCCCCCCCCCCCCCCC [Flag-(C16)2] (HELM PEPTIDE1{D.Y.K.D.D.D.D.K.G.E.[CCCCCCCCCCCCCCCCN[*:1]]}|CHEM1{[CCCCCCCCCCCCCCCCN[*:1]]}$PEPTIDE1,CHEM1,10:R3-1:R1$$$V2.0)","mitochondrial membrane potential, HepG2",HepG2 cells [3],reduced mitochondrial membrane potential
same,"cell death, AML12",AML12 cells,hardly induces cell death
same,"cell viability, HeLa",HeLa cells [4],decrease of cell viability
same,critical micelle concentration (CMC),[5],43 µM
same,"cell viability, HepG2","HepG2 cells [1]; Flag-(C16)2 alone, 48h",decrease of cell viability
same,"mitochondrial membrane potential, HeLa",HeLa cells [6],reduced mitochondrial membrane potential
same,"cell death, HS-5",HS-5 cells [7],hardly induces cell death
same,"cytochrome c in the cytosol, HeLa",[8],increased cytochrome c
same,encapsulation capacity (EC),Drug loading efficiency,66.7 μg CLRP in per mg Flag-(C16)2 micelles
same,hydrolysis by ENTK,enterokinase (ENTK),hydrolyzes
same,self-assembly after adding ENTK,"Self-assembly; ENTK, 24 h, 37 °C, static light scattering",larger micelle-like aggregates
same,self-assembly in solution,Self-assembly; before ENTK,self-assembles into nanoparticles
same,"cytochrome c in the cytosol, HepG2",[9],increased cytochrome c
same,"mitochondrial morphology, HepG2",HepG2 cells [10],fragmental mitochondria
Gly-Glu-(C16)2,solubility,[11],poor solubility
